Measurements taken from ChEMBL document CHEMBL1157100, “The alkyl-connected 2-amino-6-vinylpurine (AVP) crosslinking agent for improved selectivity to the cytosine base in RNA” (Bioorg Med Chem, 2010).
Calls of active or inactive are those of the source. The calls are words filed in the database; no cut-off is given here.

Tests used:
Assay type in all cases: nucleic-acid assay
[1] = test system: Nucleic Acid; assay: Binding affinity to r-(ACGUGAAUUGUUCAACAGUAUGGGCAU)-RNA assessed as melting temperature at 1.5 uM by UV-visible spectrophotometry
How it was run: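 Each strand at 1.5 µM: ODN plus complementary 27-mer RNA in 100 mM NaCl, 50 mM MES pH 5. Samples were heated at 85 °C for 10 min and cooled slowly. Melting curves were recorded at 260 nm while warming 20 to 80 °C at 1.0 °C/min to obtain Tm.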

[2] = test system: Nucleic Acid; assay: Binding affinity to FAM-tagged 27 mer RNA hairpin loop assessed as crosslinking at 10 uM by PAGE
How it was run: (§1)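 Reactive ODN at 10 µM with 1 µM FAM-labeled target DNA or RNA in 100 mM NaCl, 50 mM MES pH 5 plus RNase OUT, mixed at 0 °C and then incubated at 37 °C. Reactions were stopped at set times with formamide/EDTA/bromophenol blue buffer. Products were resolved on 15% denaturing polyacrylamide gel with 7 M urea, and FAM band intensities were quantified to give crosslinking yield.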

[3] = test system: Nucleic Acid; assay: Binding affinity to FAM-tagged r-(CAAGCGGAGAAAYUAAUUGCGGGUCGC)-RNA assessed as crosslinking at 10 uM by alkylation method; how it was run: as §1

SMILES	Tm [1]	Activity [2]	Activity [3]
Cc1cn([C@H]2C[C@H](OP(CCC#N)N(C(C)C)C(C)C)[C@@H](COP(=O)(O)O[C@H]3[C@@H](O)[C@H](n4cnc5c(N)ncnc54)O[C@@H]3COP(=O)(O)O[C@H]3[C@@H](O)[C@H](n4cnc5c(N)ncnc54)O[C@@H]3COP(=O)(O)O[C@H]3[C@@H](O)[C@H](n4ccc(N)nc4=O)O[C@@H]3COP(=O)(O)O[C@H]3[C@@H](O)[C@H](n4cnc5c(=O)[nH]c(N)nc54)O[C@@H]3COP(=O)(O)O[C@H]3[C@@H](O)[C@H](n4cnc5c(N)ncnc54)O[C@@H]3COP(=O)(O)O[C@H]3[C@@H](O)[C@H](n4cnc5c(=O)[nH]c(N)nc54)O[C@@H]3COP(=O)(O)O[C@H]3C[C@H](n4cc(C)c(=O)[nH]c4=O)O[C@@H]3COP(=O)(O)O[C@H]3C[C@H](n4cc(C)c(=O)[nH]c4=O)O[C@@H]3COP(=O)(O)O[C@H]3[C@@H](O)[C@H](n4cnc5c(=O)[nH]c(N)nc54)O[C@@H]3COP(=O)(O)O[C@H]3C[C@H](n4cc(C)c(=O)[nH]c4=O)O[C@@H]3COP(=O)(O)O[C@H]3[C@@H](O)[C@H](n4ccc(N)nc4=O)O[C@@H]3COP(=O)(O)O[C@H]3[C@@H](O)[C@H](n4cnc5c(N)ncnc54)O[C@@H]3COP(=O)(O)O[C@H]3C[C@H](n4cc(C)c(=O)[nH]c4=O)O[C@@H]3COP(=O)(O)O[C@H]3[C@@H](O)[C@H](n4cnc5c(N)ncnc54)O[C@@H]3COP(=O)(O)O[C@H]3[C@@H](O)[C@H](n4ccc(N)nc4=O)O[C@@H]3COP(=O)(O)O[C@H]3[C@@H](O)[C@H](n4ccc(N)nc4=O)O[C@@H]3COP(=O)(O)O[C@H]3[C@@H](O)[C@H](n4ccc(N)nc4=O)O[C@@H]3COP(=O)(O)O[C@H]3[C@@H](O)[C@H](n4cnc5c(=O)[nH]c(N)nc54)O[C@@H]3COP(=O)(O)O[C@H]3C[C@H](n4cc(C)c(=O)[nH]c4=O)O[C@@H]3COP(=O)(O)O[C@H]3[C@@H](O)[C@H](n4cnc5c(N)ncnc54)O[C@@H]3CO)O2)c(=O)[nH]c1=O (some centres not stated)	64.1 °C		
CSCCc1nc(N)nc2c1ncn2CC[C@H]1C[C@H](OP(=O)(O)OC[C@H]2O[C@@H](n3cc(C)c(=O)[nH]c3=O)C[C@@H]2OP(=O)(O)OC[C@H]2O[C@@H](n3cc(C)c(=O)[nH]c3=O)C[C@@H]2OP(=O)(O)OC[C@H]2O[C@@H](n3cnc4c(=O)[nH]c(N)nc43)[C@H](O)[C@@H]2OP(=O)(O)OC[C@H]2O[C@@H](n3cnc4c(N)ncnc43)[C@H](O)[C@@H]2OP(=O)(O)OC[C@H]2O[C@@H](n3cnc4c(=O)[nH]c(N)nc43)[C@H](O)[C@@H]2OP(=O)(O)OC[C@H]2O[C@@H](n3ccc(N)nc3=O)[C@H](O)[C@@H]2OP(=O)(O)OC[C@H]2O[C@@H](n3cnc4c(N)ncnc43)[C@H](O)[C@@H]2OP(=O)(O)OC[C@H]2O[C@@H](n3cnc4c(N)ncnc43)[C@H](O)[C@@H]2OP(=O)(O)OC[C@H]2O[C@@H](n3cc(C)c(=O)[nH]c3=O)C[C@@H]2OP(CCC#N)N(C(C)C)C(C)C)[C@@H](COP(=O)(O)O[C@H]2C[C@H](n3cc(C)c(=O)[nH]c3=O)O[C@@H]2COP(=O)(O)O[C@H]2[C@@H](O)[C@H](n3ccc(N)nc3=O)O[C@@H]2COP(=O)(O)O[C@H]2[C@@H](O)[C@H](n3cnc4c(N)ncnc43)O[C@@H]2COP(=O)(O)O[C@H]2C[C@H](n3cc(C)c(=O)[nH]c3=O)O[C@@H]2COP(=O)(O)O[C@H]2[C@@H](O)[C@H](n3cnc4c(N)ncnc43)O[C@@H]2COP(=O)(O)O[C@H]2[C@@H](O)[C@H](n3ccc(N)nc3=O)O[C@@H]2COP(=O)(O)O[C@H]2[C@@H](O)[C@H](n3ccc(N)nc3=O)O[C@@H]2COP(=O)(O)O[C@H]2[C@@H](O)[C@H](n3ccc(N)nc3=O)O[C@@H]2COP(=O)(O)O[C@H]2[C@@H](O)[C@H](n3cnc4c(=O)[nH]c(N)nc43)O[C@@H]2COP(=O)(O)O[C@H]2C[C@H](n3cc(C)c(=O)[nH]c3=O)O[C@@H]2COP(=O)(O)O[C@H]2[C@@H](O)[C@H](n3cnc4c(N)ncnc43)O[C@@H]2CO)O1 (some centres not stated)	49.7 °C		inactive

Second part, the compound after the results:

Tm [1]	Activity [2]	Activity [3]	SMILES
	Active		CSCCc1nc(N)nc2c1ncn2CC[C@H]1C[C@H](OP(=O)(O)OC[C@H]2O[C@@H](n3cc(C)c(=O)[nH]c3=O)C[C@@H]2OP(=O)(O)OC[C@H]2O[C@@H](n3cnc4c(N)ncnc43)[C@H](O)[C@@H]2OP(=O)(O)OC[C@H]2O[C@@H](n3cc(C)c(=O)[nH]c3=O)C[C@@H]2OP(CCC#N)N(C(C)C)C(C)C)[C@@H](COP(=O)(O)O[C@H]2C[C@H](n3cc(C)c(=O)[nH]c3=O)O[C@@H]2COP(=O)(O)O[C@H]2C[C@H](n3cc(C)c(=O)[nH]c3=O)O[C@@H]2COP(=O)(O)O[C@H]2[C@@H](O)[C@H](n3cnc4c(N)ncnc43)O[C@@H]2COP(=O)(O)O[C@H]2[C@@H](O)[C@H](n3cnc4c(N)ncnc43)O[C@@H]2COP(=O)(O)O[C@H]2[C@@H](O)[C@H](n3cnc4c(N)ncnc43)O[C@@H]2COP(=O)(O)O[C@H]2[C@@H](O)[C@H](n3ccc(N)nc3=O)O[C@@H]2COP(=O)(O)O[C@H]2C[C@H](n3cc(C)c(=O)[nH]c3=O)O[C@@H]2COP(=O)(O)O[C@H]2[C@@H](O)[C@H](n3cnc4c(N)ncnc43)O[C@@H]2COP(=O)(O)O[C@H]2[C@@H](O)[C@H](n3cnc4c(=O)[nH]c(N)nc43)O[C@@H]2COP(=O)(O)O[C@H]2C[C@H](n3cc(C)c(=O)[nH]c3=O)O[C@@H]2COP(=O)(O)O[C@H]2[C@@H](O)[C@H](n3ccc(N)nc3=O)O[C@@H]2COP(=O)(O)O[C@H]2[C@@H](O)[C@H](n3cnc4c(N)ncnc43)O[C@@H]2COP(=O)(O)O[C@H]2C[C@H](n3cc(C)c(=O)[nH]c3=O)O[C@@H]2COP(=O)(O)O[C@H]2[C@@H](O)[C@H](n3cnc4c(N)ncnc43)O[C@@H]2COP(=O)(O)O[C@H]2C[C@H](n3cc(C)c(=O)[nH]c3=O)O[C@@H]2CO)O1 (some centres not stated)
	inactive		CSCCc1nc(N)nc2c1ncn2[C@H]1C[C@H](OP(=O)(O)OC[C@H]2O[C@@H](n3cc(C)c(=O)[nH]c3=O)C[C@@H]2OP(=O)(O)OC[C@H]2O[C@@H](n3cnc4c(N)ncnc43)[C@H](O)[C@@H]2OP(=O)(O)OC[C@H]2O[C@@H](n3cc(C)c(=O)[nH]c3=O)C[C@@H]2OP(CCC#N)N(C(C)C)C(C)C)[C@@H](COP(=O)(O)O[C@H]2C[C@H](n3cc(C)c(=O)[nH]c3=O)O[C@@H]2COP(=O)(O)O[C@H]2C[C@H](n3cc(C)c(=O)[nH]c3=O)O[C@@H]2COP(=O)(O)O[C@H]2[C@@H](O)[C@H](n3cnc4c(N)ncnc43)O[C@@H]2COP(=O)(O)O[C@H]2[C@@H](O)[C@H](n3cnc4c(N)ncnc43)O[C@@H]2COP(=O)(O)O[C@H]2[C@@H](O)[C@H](n3cnc4c(N)ncnc43)O[C@@H]2COP(=O)(O)O[C@H]2[C@@H](O)[C@H](n3ccc(N)nc3=O)O[C@@H]2COP(=O)(O)O[C@H]2C[C@H](n3cc(C)c(=O)[nH]c3=O)O[C@@H]2COP(=O)(O)O[C@H]2[C@@H](O)[C@H](n3cnc4c(N)ncnc43)O[C@@H]2COP(=O)(O)O[C@H]2[C@@H](O)[C@H](n3cnc4c(=O)[nH]c(N)nc43)O[C@@H]2COP(=O)(O)O[C@H]2C[C@H](n3cc(C)c(=O)[nH]c3=O)O[C@@H]2COP(=O)(O)O[C@H]2[C@@H](O)[C@H](n3ccc(N)nc3=O)O[C@@H]2COP(=O)(O)O[C@H]2[C@@H](O)[C@H](n3cnc4c(N)ncnc43)O[C@@H]2COP(=O)(O)O[C@H]2C[C@H](n3cc(C)c(=O)[nH]c3=O)O[C@@H]2COP(=O)(O)O[C@H]2[C@@H](O)[C@H](n3cnc4c(N)ncnc43)O[C@@H]2COP(=O)(O)O[C@H]2C[C@H](n3cc(C)c(=O)[nH]c3=O)O[C@@H]2CO)O1 (some centres not stated)
53.3 °C		inactive	CSCCc1nc(N)nc2c1ncn2[C@H]1C[C@H](OP(=O)(O)OC[C@H]2O[C@@H](n3cc(C)c(=O)[nH]c3=O)C[C@@H]2OP(=O)(O)OC[C@H]2O[C@@H](n3cc(C)c(=O)[nH]c3=O)C[C@@H]2OP(=O)(O)OC[C@H]2O[C@@H](n3cnc4c(=O)[nH]c(N)nc43)[C@H](O)[C@@H]2OP(=O)(O)OC[C@H]2O[C@@H](n3cnc4c(N)ncnc43)[C@H](O)[C@@H]2OP(=O)(O)OC[C@H]2O[C@@H](n3cnc4c(=O)[nH]c(N)nc43)[C@H](O)[C@@H]2OP(=O)(O)OC[C@H]2O[C@@H](n3ccc(N)nc3=O)[C@H](O)[C@@H]2OP(=O)(O)OC[C@H]2O[C@@H](n3cnc4c(N)ncnc43)[C@H](O)[C@@H]2OP(=O)(O)OC[C@H]2O[C@@H](n3cnc4c(N)ncnc43)[C@H](O)[C@@H]2OP(=O)(O)OC[C@H]2O[C@@H](n3cc(C)c(=O)[nH]c3=O)C[C@@H]2OP(CCC#N)N(C(C)C)C(C)C)[C@@H](COP(=O)(O)O[C@H]2C[C@H](n3cc(C)c(=O)[nH]c3=O)O[C@@H]2COP(=O)(O)O[C@H]2[C@@H](O)[C@H](n3ccc(N)nc3=O)O[C@@H]2COP(=O)(O)O[C@H]2[C@@H](O)[C@H](n3cnc4c(N)ncnc43)O[C@@H]2COP(=O)(O)O[C@H]2C[C@H](n3cc(C)c(=O)[nH]c3=O)O[C@@H]2COP(=O)(O)O[C@H]2[C@@H](O)[C@H](n3cnc4c(N)ncnc43)O[C@@H]2COP(=O)(O)O[C@H]2[C@@H](O)[C@H](n3ccc(N)nc3=O)O[C@@H]2COP(=O)(O)O[C@H]2[C@@H](O)[C@H](n3ccc(N)nc3=O)O[C@@H]2COP(=O)(O)O[C@H]2[C@@H](O)[C@H](n3ccc(N)nc3=O)O[C@@H]2COP(=O)(O)O[C@H]2[C@@H](O)[C@H](n3cnc4c(=O)[nH]c(N)nc43)O[C@@H]2COP(=O)(O)O[C@H]2C[C@H](n3cc(C)c(=O)[nH]c3=O)O[C@@H]2COP(=O)(O)O[C@H]2[C@@H](O)[C@H](n3cnc4c(N)ncnc43)O[C@@H]2CO)O1 (some centres not stated)
